In ChEMBL document CHEMBL1125277, “Novel cerebroprotective agents with central nervous system stimulating activity. 1. Synthesis and pharmacology of 1-amino-7-hydroxyindan derivatives” (1991):

Columns and labels:
Assay type in all cases: functional
Mus musculus [1] = assay: Antihypoxic effect tested by the survival time (SVT) in mice at a dose of 100 mg/kg; parameters: unit: % of control
Outline: (§1)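 Male ICR mice (20–30 g), groups of 10, dosed 0.25 h (iv, sc or ip) or 1 h (oral) before test. Mice placed in desiccator evacuated to 210 mmHg. Survival time measured from pump start to cessation of respiration, capped at 900 s. Activity expressed as % of control survival time; Wilcoxon sum test.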

Mus musculus [2] = assay: Antihypoxic effect by the survival time (SVT) in mice at a dose of 3 mg/kg administered intravenously in mice; settings: route intravenous; outline: as §1
Mus musculus [3] = assay: Time of recovery of spontaneous movement (SMT) in seconds was measured after administration of 200 mg/kg perorally in mice for the promotional effect on recovery from coma; settings: route oral
Outline: (§2)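 Male ICR mice (20–30 g) were dosed orally 1 h before concussion was induced, and saline-dosed mice served as controls. Times to recovery of righting reflex and of spontaneous movement were recorded in seconds. Brains were examined post mortem, and mice with contused brain wounds were excluded. Statistics used the Wilcoxon sum test.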

Mus musculus [4] = assay: Time of recovery of righting reflux (RRT) in seconds was measured after administration of 200 mg/kg perorally in mice for the promotional effect on recovery from coma; settings: route oral; outline: as §2
Mus musculus [5] = assay: Antihypoxic effect by the survival time (SVT) in mice at a dose of 30 mg/kg administered subcutaneously in mice; parameters: unit: % of control; settings: route subcutaneous; outline: as §1
Mus musculus [6] = assay: Time of recovery of spontaneous movement (SMT) in seconds was measured after administration of 100 mg/kg orally in mice for the promotional effect on recovery from coma; outline: as §2
Mus musculus [7] = assay: Time of recovery of righting reflux (RRT) in seconds was measured after administration of 100 mg/kg orally in mice for the promotional effect on recovery from coma; outline: as §2
Mus musculus [8] = assay: Antihypoxic effect by the survival time (SVT) in mice at a dose of 100 mg/kg administered intraperitoneally in mice; outline: as §1
Mus musculus [9] = assay: Antihypoxic effect by the survival time (SVT) in mice at a dose of 30 mg/kg administered intraperitoneally in mice; settings: route intraperitoneal; outline: as §1
Mus musculus [10] = assay: Time of recovery of righting reflux (RRT) in seconds was measured after administration of 40 mg/kg intraperitoneally in mice for the promotional effect on recovery from coma; settings: route intraperitoneal
Outline: (§3)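 Male ICR mice (20–30 g); concussion-induced coma model of head injury. Control mice received the same amount of physiological saline. Brains examined post mortem and mice with contused wounds excluded. Recovery times in seconds (righting reflex or spontaneous movement) expressed as % of control; Wilcoxon sum test.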

Mus musculus [11] = assay: Time of recovery of spontaneous movement (SMT) in seconds was measured after administration of 40 mg/kg intraperitoneally in mice for the promotional effect on recovery from coma; settings: route intraperitoneal; outline: as §3
Mus musculus [12] = assay: Antihypoxic effect by the survival time (SVT) in mice at a dose of 40 mg/kg administered intraperitoneally in mice; settings: route intraperitoneal; outline: as §1
Mus musculus [13] = assay: Time of recovery of spontaneous movement (SMT) in seconds was measured after administration of 2.5 mg/kg intravenously in mice for the promotional effect on recovery from coma; settings: route intravenous
Outline: (§4)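 This is the concussion-induced coma model in male ICR mice (20–30 g), with saline-treated controls. Righting-reflex and spontaneous-movement recovery times were recorded in seconds. Animals with contused brain wounds at post-mortem were excluded. Groups were compared by Wilcoxon sum test.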

Mus musculus [14] = assay: Time of recovery of righting reflux (RRT) in seconds was measured after administration of 2.5 mg/kg intravenously in mice for the promotional effect on recovery from coma; settings: route intravenous; outline: as §4

Molecule | SVT (Mus musculus [1]) | SVT (Mus musculus [5]) | SMT (Mus musculus [6]; route oral) [s] | RRT (Mus musculus [7]; route oral) [s] | also measured
CN(C)CCOC(=O)COc1ccc(Cl)cc1 [MECLOFENOXATE] | 106 |  |  |  | SVT (Mus musculus [2]): 133; SMT (Mus musculus [3]): 63.8 s; RRT (Mus musculus [4]): 53.8 s
Cc1cc(C)c2c(c1O)C(N)CC2.Cl (configuration not stated) | 255.7 | 303.4 | 61.4 | 51.4 | 
Cc1ccccc1C1Cc2c(C)cc(C)c(O)c2C1N.Cl (configuration not stated) | 161.3 |  | 45.9 | 44.4 | 
Cc1cc(I)c(O)c2c1CCC2N.Cl (configuration not stated) |  | 184.6 | 92.3 | 81.1 | 
VITAMIN E | 178 |  |  |  | SMT (Mus musculus [6]): 83.5 s; SVT (Mus musculus [8]): 96.7; RRT (Mus musculus [7]): 92.2 s
Cc1ccc(O)c2c1CCC2N.Cl (configuration not stated) | 98.4 | 157.8 | 42.6 | 40.1 | 
Cc1cc(C)c2c(c1O)C(N)C(C)(c1ccccc1)C2.Cl (configuration not stated) | 171.6 |  | 34.7 | 34.1 | 
Cl.NC1CCc2c(Cl)cc(Cl)c(O)c21 (configuration not stated) |  | 65.8 |  |  | 
Cc1cc(C(C)(C)C)c(O)c2c1CCC2N.Cl (configuration not stated) |  |  | 113.5 | 90.6 | SVT (Mus musculus [9]): 252.8
Cc1cc(C(C)(C)C)c(O)c(C(C)(C)C)c1 [BUTYLATED HYDROXYTOLUENE] | 87.6 |  | 80.9 | 69.6 | SVT (Mus musculus [8]; route intraperitoneal): 358.8
Cc1cc(C)c2c(c1O)C(N)C(c1ccccc1Cl)C2.Cl (configuration not stated) | 151 |  | 33.8 | 35.8 | 
CCC(C)c1cc(C)c2c(c1O)C(N)CC2.Cl (configuration not stated) | 234.8 | 276.5 | 23.3 | 18.9 | 
CN(C)CCCN1c2ccccc2CCc2ccccc21.Cl [IMIPRAMINE HYDROCHLORIDE] | 67.9 |  | 115.5 | 113.4 | 
CNC1CCc2c(C)cc(C)c(O)c21.Cl (configuration not stated) |  | 177.5 | 55.8 | 57.9 | 
CC(C)(C)c1cc(C(C)(C)C)c2c(c1O)C(N)CC2.Cl (configuration not stated) | 119.2 |  | 157.6 | 160.2 | SVT (Mus musculus [9]): 171.3
CCCc1cc(CC)c2c(c1O)C(N)CC2.Cl (configuration not stated) | 206.8 | 194.3 | 116.3 | 94.4 | 
Cl.NC1CCc2c(O)cccc21 (configuration not stated) | 103.9 |  |  |  | 
Cl.NC1CCc2cccc(O)c21 (stereo in doubt; 11b) |  |  |  |  | SVT (Mus musculus [1]; 100 mg/kg): 78
CCCC(C)C1(CC)C(=O)N=C([O-])NC1=O.[Na+] (configuration not stated) [PENTOBARBITAL SODIUM] |  |  |  |  | RRT (Mus musculus [10]): 494 s; SMT (Mus musculus [11]): 283 s; SVT (Mus musculus [12]): 306.7

Molecule | SVT (Mus musculus [1]) | SVT (Mus musculus [5]) | SMT (Mus musculus [6]; route oral) [s] | RRT (Mus musculus [7]; route oral) [s] | also measured
CC(=O)Nc1cc(C)c2c(c1O)C(N)CC2.Cl (configuration not stated) |  | 46.8 |  |  | 
CCCc1cc(C)c2c(c1O)C(N)CC2.Cl (configuration not stated) | 205.3 | 244.6 |  |  | 
Cl.NC1CCc2cccc(O)c21 (stereo in doubt; 11a) |  |  | 99.1 | 102 | SVT (Mus musculus [1]; 100 mg/kg): 204.8
Cc1cc(C)c2c(c1O)C(N)C(Cc1ccccc1)C2.Cl (configuration not stated) | 148 |  | 38.6 | 47 | 
Cc1cc([N+](=O)[O-])c(O)c2c1CCC2N.Cl (configuration not stated) |  | 189.7 |  |  | 
CCCc1ccc2c(c1O)C(N)CC2.Cl (configuration not stated) | 158 | 138 | 79.5 | 70.5 | 
Cc1cc(C)c2c(c1O)C(N)C(C)C2.Cl (configuration not stated) | 237.7 |  | 71 | 79.1 | 
Cc1cc(CN)c(O)c2c1CCC2N.Cl (configuration not stated) | 110.2 | 74.3 | 79.3 | 69.9 | 
NC(=O)[C@@H]1CCCN1C(=O)[C@H](Cc1c[nH]cn1)NC(=O)[C@@H]1CCC(=O)N1 [PROTIRELIN] |  |  |  |  | SMT (Mus musculus [13]): 40.9 s; SVT (Mus musculus [2]): 43.4; RRT (Mus musculus [14]): 40.8 s
Cc1cc(C)c2c(c1O)C(N)C(C)(Cc1ccccc1)C2.Cl (configuration not stated) | 167.3 |  | 32.6 | 29.9 | 
Cc1cc(Br)c(O)c2c1CCC2N.Cl (configuration not stated) | 130.1 | 308 | 83.4 | 81.5 | 
COc1c(C)cc(C)c2c1C(N)C(C)(c1ccccc1)C2.Cl (configuration not stated) | 117.9 |  | 23.9 | 25 | 
Cc1cc(CC(C)C)c(O)c2c1CCC2N.Cl (configuration not stated) | 149.9 | 281.4 | 76.1 | 59.3 | 
CCCCNC1CCc2c(C)cc(C)c(O)c21.Cl (configuration not stated) | 187.3 |  | 57.7 | 55.3 | 
Cc1cc(C)c2c(c1O)C(N)C(C)(Cc1ccccc1)C2.Cl.O (configuration not stated) | 197 |  | 28.8 | 33 | 
COc1c(C)cc(C)c2c1C(N)C(C)(C)C2.Cl (configuration not stated) | 164.3 |  | 39.2 | 43.6 | 
Cc1cc(C)c2c(c1O)C(N)C(C)(C)C2.Cl (configuration not stated) | 288 | 298.1 | 53.9 | 37.2 | 
CCc1cc(C)c2c(c1O)C(N)C(c1ccccc1)C2.Cl (configuration not stated) | 97.4 |  | 94.4 | 89.2 | 
Cc1cc(C)c2c(c1O)C(N)C(c1ccccc1)C2.Cl (configuration not stated) | 149.1 |  | 37.6 | 31.1 | SVT (Mus musculus [9]): 185.7
